Results: ChEMBL document CHEMBL1135662, “Effects of isoprenoid analogues of SDB-ethylenediamine on multidrug resistant tumor cells alone and in combination with chemotherapeutic drugs” (J Med Chem, 2002)
Counter-ions that a name gives are not always drawn.

Tests used:
[1] = Index of sensitisation (IS) calculated as mean IC50 for cells incubated with ADM and of 2SC/2O; type: functional
Procedure, shortened: (§1)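 HET-SR-2SC-LNM or 2SC/20 cells exposed for 72 h to a vinblastine or adriamycin dose series, alone or with modulator at 5 µM. IC50 by MTT (540 nm). IS is the mean IC50 with the drug alone divided by the mean IC50 with drug plus modulator. Four repeats.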

[2] = Index of sensitisation (IS) calculated as mean IC50 for cells incubated with ADM and of HET-SR-2SC-LNM; type: functional; procedure, shortened: as §1
[3] = Index of sensitisation (IS) calculated as mean IC50 for cells incubated with VBL and of 2SC/2O; type: functional; procedure, shortened: as §1
Homo sapiens [4] = organism: Homo sapiens; experiment: Cytotoxicity against cell line mS determined by MTT test; type: functional
K562 [5] = experiment: Cytotoxicity against cell line K562 determined by MTT test; type: functional, cell-based; settings: Homo sapiens
Procedure, shortened: (§2)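 MTT assay after 72 h exposure, in duplicate. Human lung carcinoma COR L23/P and its adriamycin-selected MRP-mediated subline COR L23/R seeded at 5×10^3 per 200 µL. K562 leukemia cells and K562 transduced with human MDR1 (not drug-selected) seeded at 3×10^4 per 200 µL. Non-fibroblast lines grown in RPMI-1640 with 5% FBS. MTT 3 h, read at 540 nm. Mean ± SE of three experiments.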

[6] = Cytotoxicity against cell line COR/L23R and MRP determined by MTT test; type: functional; settings: Homo sapiens, COR-L23/R; procedure, shortened: as §2
[7] = Cytotoxicity against cell line COR/L23P determined by MTT test; type: functional; settings: Homo sapiens
Procedure, shortened: as §2, with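 “µL.” for “µL. Non-fibroblast lines grown in RPMI-1640 with 5% FBS.”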

[8] = Cytotoxicity against cell line 2SC/20 of hamster determined by MTT test; settings: Mesocricetus auratus
[9] = Cytotoxicity against cell line McA RH 7777/0.4 and Pgp determined by MTT test; type: functional; settings: Rattus norvegicus, McA-RH7777
[10] = Partition coefficient (logP); type: physicochemical; settings: octanol/water
[11] = Cytotoxicity against cell line HET-SR-2SC-LNM of hamster determined by MTT test; settings: Mesocricetus auratus
K562 [12] = experiment: Cytotoxicity against cell line K562i/S9 and pgp determined by MTT test; type: functional, cell-based; settings: Homo sapiens; procedure, shortened: as §2
[13] = Index of sensitisation (IS) calculated as mean IC50 for cells incubated with VBL and of HET-SR-2SC-LNM; type: functional; procedure, shortened: as §1
[14] = Cytotoxicity against cell line McA RH 7777 determined by MTT test; type: functional; settings: Rattus norvegicus, McA-RH7777
Homo sapiens [15] = organism: Homo sapiens; experiment: Cytotoxicity against cell line mS/0.5 and pgp determined by MTT test; type: functional
[16] = Cytotoxicity against cell line HET-SR-2SC-LNM determined by MTT test; settings: Mesocricetus auratus
[17] = Inhibitory concentration against the growth of HET-SR-2SC-LNM cell line after 72 hr of drug exposure by MTT test; settings: Mesocricetus auratus
[18] = Inhibitory concentration against the growth of 2SC/20 cell line after 72 hr of drug exposure by MTT test; settings: Mesocricetus auratus
[19] = Cytotoxicity against cell line 2SC/20 determined by MTT test; settings: Mesocricetus auratus
[20] = Index of sensitisation (IS)in presence of VBL and HET-SR-2SC-LNM; type: functional; procedure, shortened: as §1
[21] = Cytotoxicity against cell line […] and MRP determined by MTT test; type: functional; settings: Homo sapiens
Procedure, shortened: as §2, with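 “µL.” for “µL. Non-fibroblast lines grown in RPMI-1640 with 5% FBS.”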

[22] = Index of sensitisation (IS)in presence of ADM and HET-SR-2SC-LNM; type: functional; procedure, shortened: as §1
[23] = Index of sensitisation (IS)in presence of VBL and 2SC/2O; type: functional; procedure, shortened: as §1
[24] = Index of sensitisation (IS)in presence of ADM and 2SC/2O; type: functional; procedure, shortened: as §1
[25] = Inhibitory concentration against the growth of HET-SR-2SC-LNM cell line after 72 hr of drug exposure by MTT test; type: functional, Cricetulus griseus
[26] = Inhibitory concentration against the growth of 2SC/20 cell line after 72 hr of drug exposure by MTT test; type: functional, Cricetulus griseus
Procedure, shortened: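 Syrian hamster embryo fibroblasts (parental line or its colchicine-selected Pgp-positive 2SC/20 subline), grown in DMEM with 5% FBS at 37 °C, 5% CO2; selective agent withdrawn 2 days before use. (3–4) × 10³ cells per well, treated 16 h after plating, exposed 72 h. MTT (2 mg/mL solution) added for 3 h, formazan dissolved in acidified DMSO, absorbance read at 540 nm.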

[27] = Cytotoxicity against HET-SR-2SC-LNM cell line of hamster determined by MTT test; settings: Mesocricetus auratus
[28] = Intracellular uptake of drug in presence of 3H VBL and in absence of VRP in 2SC/20 cell line; settings: Mesocricetus auratus
[29] = Intracellular uptake of drug in presence of ADM and VRP in 2SC/20 cell line; settings: Mesocricetus auratus
[30] = Intracellular uptake of drug in presence of 3H VBL and absence of VRPin HET-SR-2SC-LNM cell line; settings: Mesocricetus auratus
[31] = Intracellular uptake of drug in presence of ADM and VRP in HET-SR-2SC-LNM cell line; settings: Mesocricetus auratus
[32] = Intracellular uptake of drug in presence of ADM and in absence of VRP in 2SC/20 cell line; settings: Mesocricetus auratus
[33] = Intracellular uptake of drug in presence of ADM and absence of VRPin HET-SR-2SC-LNM cell line; settings: Mesocricetus auratus
[34] = Intracellular uptake of drug in presence of 3H VBL and VRP in 2SC/20 cell line; settings: Mesocricetus auratus
[35] = Intracellular uptake of drug in presence of 3H VBL and VRP in HET-SR-2SC-LNM cell line; settings: Mesocricetus auratus

COc1ccc(CNCCN(C/C=C(\C)CCC=C(C)C)Cc2ccc(OC)c(OC)c2)cc1OC.Cl
IS [1]: 12
IS [2]: 2
IS [3]: 11
IC50 (Homo sapiens [4]): 40 µM
IC50 (K562 [5]): 125 µM
IC50 [6]: 13 µM
IC50 [7]: 25 µM
IC50 [8]: 10 µM
IC50 [9]: 20 µM
logP [10]: 4.51
IC50 [11]: 15 µM
IC50 (K562 [12]): 125 µM
IS [13]: 8
IC50 [14]: 55 µM
IC50 (Homo sapiens [15]): 18 µM

COc1ccc(CNCCN(C/C=C(\C)CC/C=C(\C)CCC=C(C)C)Cc2ccc(OC)c(OC)c2)cc1OC
IS [1]: 12
IS [2]: 2
IS [3]: 12
IC50 [8]: 13 µM
IS [13]: 6
IC50 [16]: 35 µM

CC[C@]1(O)C[C@@H]2CN(CCc3c([nH]c4ccccc34)[C@@](C(=O)OC)(c3cc4c(cc3OC)N(C)[C@H]3[C@@](O)(C(=O)OC)[C@H](OC(C)=O)[C@]5(CC)C=CCN6CC[C@]43[C@@H]65)C2)C1 [VINBLASTINE]
IC50 [17]: 18 nM
IC50 [18]: 246 nM

COc1cccc2c1C(=O)c1c(O)c3c(c(O)c1C2=O)C[C@@](O)(C(=O)CO)C[C@@H]3O[C@H]1C[C@H](N)[C@H](O)[C@H](C)O1 [DOXORUBICIN]
IC50 [17]: 52 nM
IC50 [18]: 620 nM

COc1cc2c(c(OC)c1OC)-c1ccc(OC)c(=O)cc1[C@@H](NC(C)=O)CC2 [COLCHICINE]
IC50 [17]: 25 nM
IC50 [18]: 500 nM

COc1ccc(CNCCN(C/C=C(\C)CC/C=C(\C)CC/C=C(\C)CC/C=C(\C)CC/C=C(\C)CC/C=C(\C)CC/C=C(\C)CC/C=C(\C)CCC=C(C)C)Cc2ccc(OC)c(OC)c2)cc1OC
IC50 [19]: 20 µM
IC50 (Homo sapiens [4]): 86 µM
IS [20]: 1
IC50 [21]: > 200 µM
IC50 (K562 [5]): 250 µM
IS [22]: 2
IC50 [7]: > 200 µM
IC50 [9]: 55 µM
IC50 (K562 [12]): 250 µM
IS [23]: 4
IC50 [16]: 80 µM
IC50 [14]: 65 µM
IS [24]: 6
IC50 (Homo sapiens [15]): 45 µM

BLEOMYCIN
IC50 [25]: 519 nM
IC50 [26]: 517 nM

COc1ccc(CNCCNCc2ccc(OC)c(OC)c2)cc1OC
IC50 [27]: 520 µM
IC50 [8]: 470 µM
logP [10]: 3.78

COc1ccc(CCN(C)CCCC(C#N)(c2ccc(OC)c(OC)c2)C(C)C)cc1OC (configuration not stated) [VERAPAMIL HYDROCHLORIDE]
drug uptake [28]: 10 pmol/mg protein
drug uptake [29]: 289 pmol/30 min
IS [20]: 4
IC50 (K562 [5]): 100 µM
drug uptake [30]: 22 pmol/mg protein
IS [22]: 2
drug uptake [31]: 310 pmol/30 min
drug uptake [32]: 132 pmol/30 min
IC50 [9]: 470 µM
IC50 (K562 [12]): 100 µM
drug uptake [33]: 235 pmol/30 min
IS [23]: 11
drug uptake [34]: 23 pmol/mg protein
drug uptake [35]: 29 pmol/mg protein
IS [24]: 11
IC50 (Homo sapiens [15]): 230 µM
